Screening data (PubChem BioAssay)
Sampled rows, rich in hits. Any-hit rate of the full collection: about 4.2%.
KCC2 mod = modulators of human KCC2 chloride dependent transport; Q9H2X9; KCC2 cells, thallium flux FluoZin-2 fluorescence; B-score of Tl+ flux slope (higher = more flux/activation; lower = inhibition) at 10 µM; 190,000 tested, 2.2% active; AID 1456;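 active means thallium flux slope and its plate-corrected score both differing from the plate sample mean at a set confidence after two filtering rounds, in either direction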;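 further: slope of fluorescence scaled to starting intensity during 10 to 20 s after thallium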
AI-2 QS mod = modulators of Vibrio harveyi AI-2 quorum sensing system | activity change, % at 7.5 µM | Vibrio harveyi JMH597 AI-2 luminescence/OD600 ratio, 9 h; stronger effect = lower value; strain lacks LuxN and CqsS sensors; 0 = neutral-control median | 300,000 tested, 0.4% active | AID 2094; in the data active means activity change below about -75%, passing the limit was not always enough; inconclusive means no clear call, values can overlap the other calls;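 further: luminescence divided by OD600 gain over 9 h not by final OD600 alone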
KCNQ1 pot = potentiators or activators of human KCNQ1 potassium channel; AID 2648; B-score at 10 µM; 310,000 tested, 0.35% active; CHO-K1 KCNQ1, thallium flux FluxOR fluorescence; stronger effect = higher value;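 active means fluorescence ratio B-score, a plate-corrected score, at least three library SD, with initial intensity B-score within 5 SD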
Target sequence (P51787 whole entry, looked up): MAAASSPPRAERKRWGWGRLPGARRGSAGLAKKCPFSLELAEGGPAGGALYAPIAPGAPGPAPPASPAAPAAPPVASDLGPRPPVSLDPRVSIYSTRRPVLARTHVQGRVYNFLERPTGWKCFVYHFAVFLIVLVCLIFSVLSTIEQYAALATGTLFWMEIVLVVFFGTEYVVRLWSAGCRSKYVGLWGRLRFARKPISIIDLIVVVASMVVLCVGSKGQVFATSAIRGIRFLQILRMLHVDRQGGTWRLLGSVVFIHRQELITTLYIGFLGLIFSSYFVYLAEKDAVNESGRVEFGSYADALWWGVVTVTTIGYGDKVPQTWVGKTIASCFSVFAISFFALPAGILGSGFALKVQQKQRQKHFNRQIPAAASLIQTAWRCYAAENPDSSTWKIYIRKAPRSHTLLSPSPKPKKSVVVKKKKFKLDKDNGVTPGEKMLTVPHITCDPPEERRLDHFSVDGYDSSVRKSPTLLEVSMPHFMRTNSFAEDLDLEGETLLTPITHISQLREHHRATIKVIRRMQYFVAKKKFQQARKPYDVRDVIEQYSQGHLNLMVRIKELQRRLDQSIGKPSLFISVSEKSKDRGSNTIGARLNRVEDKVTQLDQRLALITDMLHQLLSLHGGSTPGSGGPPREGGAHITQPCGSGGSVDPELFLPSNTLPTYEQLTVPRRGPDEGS
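Schedule – 37 °C overnight plating, 90-min dark dye load, 20-min compound pretreatment · System – stable KCNQ1 CHO-K1 line · Probe or stimulus – thallium- and potassium-containing depolarizing buffer · Measured by – kinetic FluxOR fluorescence, 10 s baseline plus 110 s post-stimulus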
Mot1-301 SUMO = blocks SUMOylation pathway, rescuing yeast Mot1-301 growth. S. cerevisiae Mot1-301 growth rescue, ATP luminescence, 38.5C; percent above DMSO median, 100 means doubled. growth rescue, % at 18.8 µM. 320,000 tested, 1% active. AID 2716;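 active means every valid replicate shows activation above 250% relative to neutral control wells; inactive means the rest, any valid replicate at or below 250%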;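 further: OY570 slx delta 5 strain wells were the positive control but not used for scaling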
KCNQ1 block = blocks the human KCNQ1 potassium channel. B-score at 10 µM. CHO-K1 KCNQ1, FluxOR thallium flux fluorescence; stronger effect = higher value. 310,000 tested, 1.3% active. AID 2642;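 active means compounds whose thallium flux B-score, printed positive for inhibition, exceeds three library SD while starting fluorescence stays within three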;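 further: channel opened by potassium depolarization with thallium stimulus after 20 min compound exposure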
hERG protect = compounds protecting human hERG from proarrhythmic drug block; 310,000 tested, 0.51% active; CHO-hERG, FluxOR thallium flux, dofetilide IC70 present; activation (rescue from dofetilide block), less the hit threshold, % at 10 µM; Q12809; AID 1511;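 active means activation above the mean of controls blocked by dofetilide plus 5 SD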;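 further: thallium influx through hERG after potassium depolarization seen as dye fluorescence rise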
* hit, by the source's call; i = inactive; ? = inconclusive; . = no result shown; ! = a repeat was not active.

SMILES	KCC2 mod	AI-2 QS mod	KCNQ1 pot	Mot1-301 SUMO	KCNQ1 block	hERG protect
O=C1c2ccccc2NC(c2ccc(-c3ccc(Br)cc3)o2)N1O (stereo not drawn)	8.61*	?	i	-1.0	i	-13.3
O=C(COc1ccccc1)N1CCN(S(=O)(=O)c2cccs2)CC1	0.587	5.6	9*	5.0	i	-2.0
O=C(O)c1ccc(N=NN2CCCCCC2)cc1	-0.0313	86.1	i	-17.6	i	-6.6
Cc1cccc(NC(=O)/C(C#N)=C/c2cccc([N+](=O)[O-])c2)n1	.	27.2	i	483.2*	i	-5.5
Cc1ccc(S(=O)(=O)NCCC2=CCCCC2)cc1C(N)=O	.	31.0	i	0.1	i	-12.5
O=[N+]([O-])c1cc(CN2CCCC2)c2cccnc2c1O	-0.472	.	.	-6.7	.	.
COc1cccc(-c2nnc(Nc3nc4c(F)cccc4s3)o2)c1	38.9*	36.9	35*	187.6	i	39.7*
Nc1nc(O)c(N=Nc2ccc(S(N)(=O)=O)cc2)c(=O)[nH]1	.	-2.3	i	-5.8	i	4.8*
COc1ccc(-c2csc(NC(=O)Cc3cc(OC)c(OC)c(OC)c3)n2)cc1OC	.	14.9	i	280.9	i	-11.1
Cc1ccc(SCC(=O)N2c3ccccc3Sc3ccccc32)cc1	.	0.8	i	93.2	i	-8.1
O=C(NCCC1CCCCN1S(=O)(=O)c1ccc(F)cc1)C(=O)NCc1cccnc1 (stereo not drawn)	.	14.5	i	2.4	i	-18.3
O=C1COc2ccc(S(=O)(=O)N3CCN(c4ccccc4F)CC3)cc2N1	.	5.4	i	.	i	-9.1
CCCCn1c(=O)[nH]c(=O)c2c1nc(Cn1ncc(Cl)c(Cl)c1=O)n2CCC	.	10.7	11*	3.4	i	-17.4
COc1ccc(Oc2coc3cc(O)ccc3c2=O)cc1	.	-94.3*	i	-10.0	i	-7.1
COc1ccc(CSc2nc(C)[nH]c2[N+](=O)[O-])cc1[N+](=O)[O-]	-1.4	19.3	i	-2.2	i	-9.6
CCOC(=O)Cc1csc(NC(=O)Cc2ccccc2)n1	-0.28	3.0	i	16.3	i	-11.5
CCCc1ccc2oc(C(=O)N3CCN(C4CCS(=O)(=O)C4)CC3)c(C)c2c1 (stereo not drawn)	.	23.6	i	2.4	i	-10.8
CCOc1ccc(N=C2NC(=O)S/C2=C\c2ccc(Cl)cc2)cc1	.	28.6	i	-8.8	i	11.1*
COC(=O)c1ccccc1NC(=O)CSc1ccccc1	-0.148	6.2	i	1.4	i	-14.5
Cc1nc(N2CCC(C)CC2)c2c(C)c(C(=O)Nc3cccc(C(F)(F)F)c3)sc2n1	1.28	14.6	i	-10.8	13*	-8.8
CC(=O)NC(=S)c1c(N)n(Cc2ccccc2)c(=O)n(C)c1=O	3.9*	13.1	i	310.7	i	-4.6
Cc1ccc(NC(=S)N2CCN(S(C)(=O)=O)CC2)cc1Cl	.	6.4	i	-7.7	i	-2.0
CCCc1cc(=O)oc2cc(OCC(=O)NCc3ccccn3)ccc12	.	3.1	i	-4.4	i	-2.4
CCOc1ccc(S(=O)(=O)N(C)c2ccc(OCC(=O)NCc3ccc(C(=O)OC)cc3)cc2)cc1	-0.39	2.2	i	-2.7	i	-14.0
O=[N+]([O-])c1ccc(/C=N/Nc2ccnc3cc(Cl)ccc23)o1	.	-185.0*	i	-9.2	i	-21.1
SMILES	KCC2 mod	AI-2 QS mod	KCNQ1 pot	Mot1-301 SUMO	KCNQ1 block	hERG protect
CCCCCCOC(=O)C[N+](C)(C)CCOC1CC2CCC1(C)C2(C)C (stereo not drawn)	.	13.8	i	-38.2	9*	-28.8
COc1ccccc1CNC(=O)C/C(C)=N/NC(=O)COc1ccc(C)cc1Br	-2.61	10.1	i	168.1	i	-3.2
CCOC(=O)CCCC(=O)N1CCOCCOCCOCC1	-0.244	12.9	i	-18.5	i	-2.1
COc1ccc(NC(=O)CSc2n[nH]c(N)n2)c([N+](=O)[O-])c1	.	16.5	i	210.3	i	-9.0
O=C(CCN1CCN(c2ccccc2)CC1)Nc1ccc(Cl)cc1	0.0892	-29.3	i	.	i	-4.5
Cc1ccsc1/C=N/NC(=O)C(N)=O	-0.187	7.0	i	-0.3	i	4.7*
Cc1noc(/C=C/c2ccc(-c3ccccc3Cl)o2)c1[N+](=O)[O-]	i	18.0	i	-16.3	7*	-5.8
CN1C(c2ccccc2)CCOS1(=O)=O (stereo not drawn)	.	4.9	i	7.5	i	-7.0
CSc1ccc(C2Nc3cccc4cccc(c34)N2)cc1	.	14.6	i	6.0	6*	-11.1
CCCCCCNC1=NCCS1	0.203	12.2	i	719.7*	i	-2.8
C=CCc1c(C)nc(-c2ccccc2)nc1N/N=C/c1ccccc1	0.191	7.7	i	0.9	6*	-11.5
Cc1cc(C)c(S(=O)(=O)c2cccc(Cl)c2)c(=O)[nH]1	.	7.2	i	33.8	i	-2.6
NC(=S)N/N=C/c1ccc2cccc(OCc3ccccc3)c2n1	.	-0.2	i	-15.9	i	-5.3
COc1cc(CNCCc2ccccc2)cc(Cl)c1OCc1ccccc1	1.32	10.8	i	6.4	7*	-25.9
CCCCNC(=S)N/N=C1\C(=O)c2cccc3cccc1c23	4.97*	17.2	i	-19.8	i	-3.4
CCc1ccc(NC(=O)c2sc3nc(C)nc(N4CCN(c5ccccn5)CC4)c3c2C)cc1	.	13.4	i	149.9	6*	-15.0
COc1ccccc1C1(O)C(=O)Nc2ccc(C)cc21 (stereo not drawn)	.	10.4	i	-5.8	i	0.1
COc1ccccc1NC(=S)NNC(=O)c1ccc(Cl)cc1Cl	0.541	20.1	i	4.3	i	-0.5
CC(=O)c1cccc(NC(=O)C(C)OC(=O)CCc2nc3ccccc3c(=O)[nH]2)c1 (stereo not drawn)	.	.	.	18.5	.	.
Cc1ccc(NC(=O)CC(O)(C(F)(F)F)C(F)(F)F)c(Br)c1	-0.0892	18.7	i	0.6	6*	-10.6
Cc1ccc(C2CC2c2n[nH]c(=S)n2-c2ccc(C)cc2)cc1 (stereo not drawn)	21*	2.0	i	-0.8	i	-8.1
Cc1[nH]c2ccccc2c1C(=O)COC(=O)c1ccc([N+](=O)[O-])s1	0.0834	-128.1*	i	-4.5	i	-9.5
O=C(O)c1ccccc1N/N=C/c1cc(Br)cc(Br)c1O	2.26	21.6	i	25.8	6*	-13.0
